Bioassay records: PubChem BioAssay, several laboratories
VLA-4 inh = inhibition in a human VLA-4 binding assay; inhibition, % (about 7 µM as worked out from the volumes in the protocol); VLA-4 expressing cells, ligand binding flow cytometry; AID 2557; actives 0.2% (n = 330,000); P13612; in the data active = inhibition above about 50%
Target sequence (P13612 whole entry, looked up): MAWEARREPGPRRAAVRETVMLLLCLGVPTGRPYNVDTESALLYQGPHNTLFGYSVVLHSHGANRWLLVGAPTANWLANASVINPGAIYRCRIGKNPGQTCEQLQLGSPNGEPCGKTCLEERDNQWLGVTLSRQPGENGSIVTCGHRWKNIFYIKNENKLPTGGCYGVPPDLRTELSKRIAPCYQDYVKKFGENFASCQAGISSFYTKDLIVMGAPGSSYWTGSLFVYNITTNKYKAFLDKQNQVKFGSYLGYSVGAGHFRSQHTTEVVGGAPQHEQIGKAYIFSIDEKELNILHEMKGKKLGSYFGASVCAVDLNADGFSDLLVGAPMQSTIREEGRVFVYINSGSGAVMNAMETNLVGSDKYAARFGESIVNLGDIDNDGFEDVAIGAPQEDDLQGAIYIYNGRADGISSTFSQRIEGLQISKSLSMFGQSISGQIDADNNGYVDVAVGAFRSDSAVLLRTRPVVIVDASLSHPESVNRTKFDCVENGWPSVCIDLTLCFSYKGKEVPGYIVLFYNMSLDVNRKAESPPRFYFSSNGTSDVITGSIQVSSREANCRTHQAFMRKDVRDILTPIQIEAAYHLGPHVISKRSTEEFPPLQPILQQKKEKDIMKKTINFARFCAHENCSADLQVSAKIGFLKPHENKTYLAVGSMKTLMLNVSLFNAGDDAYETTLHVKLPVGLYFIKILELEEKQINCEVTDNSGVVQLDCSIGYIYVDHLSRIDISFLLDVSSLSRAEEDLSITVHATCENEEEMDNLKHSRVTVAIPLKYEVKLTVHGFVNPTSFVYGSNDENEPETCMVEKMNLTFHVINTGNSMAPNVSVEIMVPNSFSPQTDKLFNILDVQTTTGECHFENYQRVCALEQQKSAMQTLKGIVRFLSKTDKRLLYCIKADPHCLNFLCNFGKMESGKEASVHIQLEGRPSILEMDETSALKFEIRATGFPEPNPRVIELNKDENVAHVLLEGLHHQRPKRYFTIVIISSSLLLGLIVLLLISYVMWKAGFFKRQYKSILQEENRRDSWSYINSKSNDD
XBP1 UPR activ = activators of adaptive arm of unfolded protein response (XBP1). CHO-XBP1 luciferase reporter, IRE1-XBP1 UPR activation, luminescence; percent of tunicamycin response, DMSO as zero. activation, % at 20 µM. actives 0.33% (n = 330,000);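 active = versus positive control, 20 µM dose yields 30% or more activation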
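incubation = overnight seeding at 37 °C, 6 h compound treatment at 37 °C | assay system = CHO-XBP1 cells stably carrying IRE1-XBP1-driven luciferase reporter | input = 1000 cells per well | detection = luciferase luminescence | dosing = single point, 20 µM final compound, 1% DMSO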
Beta2AR agonist = activates human beta-2 adrenergic receptor causing internalization; P07550; Am2.2-beta2AR cells, FAP receptor internalization, flow cytometry; response, % (concentration not given with the values); actives 0.43% (n = 340,000);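 active = response above a set limit, near 3 SD of response in nonfluorescent compounds, cut at about 42% in these data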
UPR CHOP act = activators of apoptotic arm of unfolded protein response (CHOP); CHO-CHOP luciferase reporter, UPR activation, luminescence; percent of tunicamycin response over DMSO baseline; actives 0.34% (n = 330,000); activation, % at 10 µM; AID 449763;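 active = at 10 µM dose, activation of 40% or more, normalized to positive control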
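Assay system: CHO cells with stable CHOP pathway luciferase reporter; Buffer or medium: F12 plus 10% serum; Times: 16-18 h cell attachment, then 6 h compound exposure, 37 °C; Signal: luciferase luminescence; Read-out basis: percent activation relative to tunicamycin control; Control set: tunicamycin high control, DMSO low control.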
CHOP inhibitor = CHOP inhibition in unfolded protein response | actives 3.8% (n = 220,000) | inhibition, % at 10 µM | CHO-K1 CHOP-promoter luciferase, tunicamycin-induced, 15-18 h;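 active = compounds that reduced the stress-induced luciferase reporter signal by more than about 70% of percent inhibition, limit read from the data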
Hits are given with their value. This excerpt belongs to a sample that is enriched for hits.

How did CN1C(=O)/C(=C/c2cn(CC(=O)NCc3ccco3)c3ccccc23)NC1=S do in these assays?
VLA-4 inh: inactive; XBP1 UPR activ: inactive; UPR CHOP act: inactive; CHOP inhibitor: inactive

What do the screens show for `N#Cc1cccc(N=c2ssnc2Cl)c1`?
XBP1 UPR activ: inactive; Beta2AR agonist: inactive; UPR CHOP act: inactive; CHOP inhibitor: inactive

What do the screens show for `CCNc1nc(NC(C)C)nc(N(C#N)CCOc2ccc(Cl)cc2Cl)n1`?
VLA-4 inh: inactive; XBP1 UPR activ: inactive; Beta2AR agonist: inactive; UPR CHOP act: inactive; CHOP inhibitor: 76

What do the screens show for `Cc1ccc(C)c(N2CCN(C(=O)c3ccc(NS(=O)(=O)c4c(C)noc4C)cc3)CC2)c1`?
VLA-4 inh: inactive; XBP1 UPR activ: inactive; Beta2AR agonist: inactive; UPR CHOP act: inactive; CHOP inhibitor: 71.8

Results for COc1ccc(S(=O)(=O)/N=C2/C=CC(=O)C(C)=C2C)cc1 ?
VLA-4 inh: inactive; XBP1 UPR activ: inactive; Beta2AR agonist: inactive; UPR CHOP act: inactive; CHOP inhibitor: 82

What do the screens show for `CCOC(=O)/C(=N\Nc1ccccc1[N+](=O)[O-])c1csc(N)n1`?
VLA-4 inh: inactive; XBP1 UPR activ: inactive; Beta2AR agonist: inactive; UPR CHOP act: inactive; CHOP inhibitor: inactive

What do the screens show for `COC(=O)[C@@]12CCCN1[C@H](c1ccc(-c3ccc(C(C)=O)cc3)c(OC)c1)[C@H]1C(=O)N(C)C(=O)[C@H]12`?
VLA-4 inh: inactive; XBP1 UPR activ: inactive; Beta2AR agonist: inactive; UPR CHOP act: inactive

What do the screens show for `COc1c(C)cc(C(=O)C2CCCN(S(=O)(=O)N(C)C)C2)cc1C` (stereo unspecified)?
VLA-4 inh: inactive; XBP1 UPR activ: inactive; Beta2AR agonist: inactive; UPR CHOP act: inactive

Results for Cc1nc2scc(-c3ccccc3)c2c(=O)n1N ?
VLA-4 inh: inactive; XBP1 UPR activ: inactive; Beta2AR agonist: inactive; UPR CHOP act: inactive; CHOP inhibitor: inactive

What do the screens show for `NNC(=O)CN1CCN(c2ncc(C(F)(F)F)cc2Cl)CC1`?
VLA-4 inh: inactive; XBP1 UPR activ: inactive; Beta2AR agonist: inactive; UPR CHOP act: inactive; CHOP inhibitor: inactive

What do the screens show for `CC(C)(C)C(=O)C(Cl)C(=O)Nc1ccccc1` (stereo unspecified)?
VLA-4 inh: inactive; XBP1 UPR activ: 53.8; Beta2AR agonist: inactive; UPR CHOP act: inactive; CHOP inhibitor: 80.4

What do the screens show for `CCOc1ccc(C(=O)NC(Cc2ccccc2)C(=O)OC)cc1` (stereo unspecified)?
VLA-4 inh: inactive; XBP1 UPR activ: inactive; Beta2AR agonist: inactive; UPR CHOP act: inactive; CHOP inhibitor: inactive

Results for O=c1[nH]c(CSc2nnc(Nc3ccccc3)s2)nc2ccccc12 ?
VLA-4 inh: inactive; XBP1 UPR activ: inactive; Beta2AR agonist: inactive; UPR CHOP act: inactive; CHOP inhibitor: inactive

How did Fc1ccccc1CNc1ncnc2sccc12 do in these assays?
VLA-4 inh: inactive; XBP1 UPR activ: inactive; Beta2AR agonist: inactive; UPR CHOP act: inactive

What do the screens show for `CCOC(=O)C1=CN(Cc2ccco2)S(=O)(=O)N(C)C1c1ccc(F)c(Cl)c1` (stereo unspecified)?
XBP1 UPR activ: inactive; Beta2AR agonist: inactive; UPR CHOP act: inactive

Results for O=C(CSc1nnc(-c2ccccc2)c(-c2ccccc2)n1)N1CCOCC1 ?
VLA-4 inh: inactive; XBP1 UPR activ: inactive; Beta2AR agonist: inactive; UPR CHOP act: inactive; CHOP inhibitor: 72

What do the screens show for `Cc1noc(-c2ccc(Cl)cc2)c1C(=O)O/N=C(\N)c1ccc(C(C)(C)C)cc1`?
VLA-4 inh: inactive; XBP1 UPR activ: inactive; Beta2AR agonist: inactive; UPR CHOP act: inactive; CHOP inhibitor: 80

What do the screens show for `CC(=O)Nc1ccc(NC(=O)C2CCCCN2S(=O)(=O)c2ccc(C(C)(C)C)cc2)cc1` (stereo unspecified)?
VLA-4 inh: inactive; XBP1 UPR activ: inactive; Beta2AR agonist: inactive; UPR CHOP act: inactive

How did Cc1ccc(-c2nc(N/N=C/c3ccncc3)c3ccccc3n2)cc1 do in these assays?
VLA-4 inh: inactive; XBP1 UPR activ: inactive; Beta2AR agonist: inactive; UPR CHOP act: inactive; CHOP inhibitor: 81

Results for CCOc1ccc(N(CC(=O)NC2CCCC2)C(=O)CCC(=O)Nc2nccs2)cc1 ?
VLA-4 inh: inactive; XBP1 UPR activ: inactive; Beta2AR agonist: inactive; UPR CHOP act: inactive

What do the screens show for `Cc1cc2ncn(C(=O)c3c(-c4ccccc4Cl)noc3C)c2cc1C`?
VLA-4 inh: inactive; XBP1 UPR activ: inactive; Beta2AR agonist: inactive; UPR CHOP act: inactive; CHOP inhibitor: 76
